# ChEMBL document CHEMBL3763045, “Design, Synthesis, and Pharmacological Evaluation of Novel N-Acylhydrazone Derivatives as Potent Histone Deacetylase 6/8 Dual Inhibitors” (J Med Chem, 2016)
# Calls of active or inactive are those of the source. The calls are words filed in the database; no cut-off is given here.
# How the values were obtained:
# [1] = Aqueous solubility of the compound in buffer at pH 7.4 after 24 hrs by spectrophotometric method; format: physicochemical
# How it was run: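 Water solubility in pH 7.4 buffer, measured spectrophotometrically by the method of Schneider and coworkers.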
# [2] = biological target: Histone deacetylase (Rattus norvegicus) (UniProt Q6P6W3+Q99P99+Q99P96+Q4QQW4+Q99P97+Q5RJZ2+B1WBY8); experiment: Inhibition of HDAC in rat liver at 1 uM by fluorimetry
# How it was run: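 Rat liver HDAC preparation, non-selective enzyme assay, test compounds at 1 µM; % inhibition is the mean of two experiments.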
# [3] = biological target: Histone deacetylase 2 (Homo sapiens, UniProt Q92769); experiment: Inhibition of recombinant human HDAC2 by fluorimetry
# Histone deacetylase 2, sequence (Q92769 whole entry): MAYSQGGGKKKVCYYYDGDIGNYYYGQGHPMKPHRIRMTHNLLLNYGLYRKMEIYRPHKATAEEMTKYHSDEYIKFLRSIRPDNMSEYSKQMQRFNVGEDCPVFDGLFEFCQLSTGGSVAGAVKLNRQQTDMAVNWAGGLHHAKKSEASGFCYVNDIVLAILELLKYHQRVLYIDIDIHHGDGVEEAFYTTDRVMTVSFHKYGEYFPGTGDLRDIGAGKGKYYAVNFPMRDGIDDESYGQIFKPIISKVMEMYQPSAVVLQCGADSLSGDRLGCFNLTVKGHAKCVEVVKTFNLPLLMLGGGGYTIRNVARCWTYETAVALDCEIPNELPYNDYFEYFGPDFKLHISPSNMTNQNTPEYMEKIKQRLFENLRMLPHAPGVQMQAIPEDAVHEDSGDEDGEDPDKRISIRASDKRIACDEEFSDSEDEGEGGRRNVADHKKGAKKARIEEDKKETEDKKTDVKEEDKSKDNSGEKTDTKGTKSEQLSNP
# [4] = biological target: T1, Protein deacetylase HDAC6 (Homo sapiens, UniProt Q9UBN7); experiment: Inhibition of recombinant human HDAC6 by fluorimetry
# T1 sequence (Q9UBN7 whole entry): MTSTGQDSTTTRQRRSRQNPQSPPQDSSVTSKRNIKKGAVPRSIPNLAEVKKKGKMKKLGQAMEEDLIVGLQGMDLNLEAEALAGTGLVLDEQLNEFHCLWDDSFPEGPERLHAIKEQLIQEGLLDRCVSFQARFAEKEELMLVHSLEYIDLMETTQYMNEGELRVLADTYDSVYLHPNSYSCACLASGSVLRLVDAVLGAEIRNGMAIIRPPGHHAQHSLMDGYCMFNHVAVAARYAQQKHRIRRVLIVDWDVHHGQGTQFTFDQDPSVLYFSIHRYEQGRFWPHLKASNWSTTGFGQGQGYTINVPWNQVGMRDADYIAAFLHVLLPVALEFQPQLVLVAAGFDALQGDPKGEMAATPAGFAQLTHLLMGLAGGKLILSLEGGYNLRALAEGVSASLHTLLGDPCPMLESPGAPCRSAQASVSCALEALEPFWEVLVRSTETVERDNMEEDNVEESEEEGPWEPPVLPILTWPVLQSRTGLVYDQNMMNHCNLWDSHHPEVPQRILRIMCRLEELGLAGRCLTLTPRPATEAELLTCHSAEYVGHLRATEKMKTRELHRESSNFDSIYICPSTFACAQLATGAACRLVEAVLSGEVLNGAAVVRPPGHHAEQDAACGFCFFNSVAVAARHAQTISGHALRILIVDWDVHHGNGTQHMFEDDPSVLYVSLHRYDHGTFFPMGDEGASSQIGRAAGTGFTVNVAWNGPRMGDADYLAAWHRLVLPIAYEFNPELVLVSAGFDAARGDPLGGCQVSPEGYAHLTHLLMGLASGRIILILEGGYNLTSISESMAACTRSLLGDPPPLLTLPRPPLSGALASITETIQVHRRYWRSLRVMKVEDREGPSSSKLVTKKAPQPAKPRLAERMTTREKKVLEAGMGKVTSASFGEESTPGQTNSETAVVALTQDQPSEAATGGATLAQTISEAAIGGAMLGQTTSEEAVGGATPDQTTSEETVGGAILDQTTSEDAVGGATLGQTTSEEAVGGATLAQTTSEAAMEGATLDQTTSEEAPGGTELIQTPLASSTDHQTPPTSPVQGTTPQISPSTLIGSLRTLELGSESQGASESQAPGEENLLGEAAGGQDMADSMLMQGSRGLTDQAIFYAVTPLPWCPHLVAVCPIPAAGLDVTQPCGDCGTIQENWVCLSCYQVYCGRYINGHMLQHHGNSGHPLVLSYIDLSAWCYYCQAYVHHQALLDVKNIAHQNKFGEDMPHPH
# [5] = biological target: Histone deacetylase; experiment: Inhibition of HDAC in rat liver by fluorimetry
# How it was run: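 Rat liver HDAC IC50 from a six-point enzyme assay, three-fold serial dilution starting at 3 µM or 1 µM depending on compound; mean of two experiments ± SD.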
# [6] = tested on: HepG2; experiment: Antiproliferative activity against human HepG2 cells assessed as reduction in cell viability after 48 hrs by MTS assay; format: functional, cell-based; conditions: HepG2, 48 h
# [7] = tested on: HepG2; experiment: Effect on cell cycle distribution in human HepG2 cells assessed as accumulation at SubG1 phase at 5 to 10 uM after 24 to 48 hrs by propidium iodide staining-based flow cytometry; format: functional
# How it was run: (§1)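 Cell cycle of HepG2 cells by flow cytometry after 5 or 10 µM for 24 and 48 h, giving SubG1, G0/G1, S and G2/M fractions. ANOVA with Tukey's post-test against control.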
# [8] = biological target: T2, Protein deacetylase HDAC6 (Homo sapiens) (UniProt Q9UBN7); experiment: Inhibition of HDAC6 in human Calu1 cells assessed as induction of tubulin acetylation at 15 to 54 nM after 24 hrs by Western blotting analysis; format: cell-based; conditions: Calu-1
# T2 sequence (whole entry): T1 sequence (Q9UBN7 whole entry)
# How it was run: (§2)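 Calu-1 and A549 cells treated 24 h, acetylated tubulin detected by western blot with GAPDH as loading control. DMSO vehicle control; one representative of three independent experiments.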
# [9] = Chemical stability of the compound in acidic buffer assessed as compound hydrolysis at pH 2 measured for 240 mins by HPLC-PDA analysis; format: physicochemical; conditions: pH 2, 4 h
# How it was run: (§3)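 Compounds stirred in pH 7.4 or pH 2 buffer at 37 °C for 240 min; percentage of compound recovered followed over time (30 min and 4 h points). Triplicate runs, values averaged.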
# [10] = Antiproliferative activity against human HT144 cells assessed as reduction in cell viability after 48 hrs by MTS assay; format: functional, cell-based; conditions: HT-144, 48 h
# [11] = biological target: Histone deacetylase 1 (Homo sapiens, UniProt Q13547); experiment: Inhibition of recombinant human HDAC1 by fluorimetry
# Histone deacetylase 1, sequence (Q13547 whole entry): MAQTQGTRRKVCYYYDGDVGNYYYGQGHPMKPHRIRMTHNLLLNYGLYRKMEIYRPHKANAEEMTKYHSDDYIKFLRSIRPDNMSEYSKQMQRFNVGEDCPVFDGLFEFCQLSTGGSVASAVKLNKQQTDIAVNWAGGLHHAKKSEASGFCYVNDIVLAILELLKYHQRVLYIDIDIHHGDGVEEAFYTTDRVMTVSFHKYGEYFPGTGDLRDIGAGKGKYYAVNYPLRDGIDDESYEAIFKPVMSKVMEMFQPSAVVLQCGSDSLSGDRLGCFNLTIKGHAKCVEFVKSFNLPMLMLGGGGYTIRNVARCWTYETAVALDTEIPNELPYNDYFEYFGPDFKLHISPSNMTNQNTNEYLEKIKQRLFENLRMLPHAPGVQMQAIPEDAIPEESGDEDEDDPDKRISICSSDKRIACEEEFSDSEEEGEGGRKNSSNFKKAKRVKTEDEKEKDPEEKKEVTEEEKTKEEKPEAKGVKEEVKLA
# [12] = tested on: HepG2; experiment: Effect on cell cycle distribution in human HepG2 cells assessed as decrease in S phase at 5 to 10 uM after 24 to 48 hrs by propidium iodide staining-based flow cytometry; format: functional; how it was run: as §1
# [13] = tested on: HT-144; experiment: Antiproliferative activity against human HT144 cells assessed as reduction in cell viability at 40 uM after 48 hrs by MTS assay; format: functional, cell-based
# [14] = biological target: T2, Protein deacetylase HDAC6 (Homo sapiens); experiment: Inhibition of HDAC6 in human A549 cells assessed as induction of tubulin acetylation at 15 to 54 nM after 24 hrs by Western blotting analysis; format: cell-based; how it was run: as §2
# [15] = tested on: HepG2; experiment: Antiproliferative activity against human HepG2 cells assessed as reduction in cell viability at 40 uM after 48 hrs by MTS assay; format: functional, cell-based
# [16] = tested on: HepG2; experiment: Effect on cell cycle distribution in human HepG2 cells assessed as decrease in G0/G1 phase at 5 to 10 uM after 24 to 48 hrs by propidium iodide staining-based flow cytometry; format: functional; how it was run: as §1
# [17] = Lipophilicity, logD of the compound at pH 7.4 after 4 hrs; format: physicochemical; conditions: buffer
# [18] = tested on: HepG2; experiment: Effect on cell cycle distribution in human HepG2 cells assessed as accumulation at G2/M phase at 5 uM after 24 and 48 hrs by propidium iodide staining-based flow cytometry; format: functional; how it was run: as §1
# [19] = Chemical stability of compound in phosphate dibasic buffer assessed as compound degradation at pH 7.4 by HPLC-PDA analysis; format: physicochemical; conditions: read-out: Drug degradation; how it was run: as §3
# [20] = tested on: MCF7; experiment: Antiproliferative activity against human MCF7 cells assessed as reduction in cell viability at 40 uM after 48 hrs by MTS assay; format: functional, cell-based
# How it was run: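 MCF-7 cells exposed at 40 µM for 48 h, viability by MTS; ANOVA with Tukey's post-test against control.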
# [21] = tested on: Calu-1; experiment: Inhibition of cell migration in human Calu1 cells at 15 and 30 nM after 48 hrs by scratch test; format: functional, cell-based
# How it was run: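 Calu-1 migration by scratch test after 48 h treatment. DMSO vehicle control; one representative of three independent experiments.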
# [22] = Ionization constant, pKa of the compound in buffer measured over 3 hrs by UV spectrometry; format: physicochemical
# [23] = biological target: T3, Histone deacetylase 8 (Homo sapiens, UniProt Q9BY41); experiment: Inhibition of recombinant human HDAC8 by fluorimetry
# T3 sequence (Q9BY41 whole entry): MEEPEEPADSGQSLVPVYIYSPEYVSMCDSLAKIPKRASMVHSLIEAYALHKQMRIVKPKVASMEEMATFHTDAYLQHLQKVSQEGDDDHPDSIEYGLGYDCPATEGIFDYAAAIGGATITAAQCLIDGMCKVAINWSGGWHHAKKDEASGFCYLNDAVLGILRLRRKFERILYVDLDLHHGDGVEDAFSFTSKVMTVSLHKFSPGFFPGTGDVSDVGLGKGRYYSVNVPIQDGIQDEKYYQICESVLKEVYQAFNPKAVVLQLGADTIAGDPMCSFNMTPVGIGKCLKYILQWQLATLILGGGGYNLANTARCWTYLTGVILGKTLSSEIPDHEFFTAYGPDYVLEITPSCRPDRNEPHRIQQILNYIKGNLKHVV
# [24] = Chemical stability of the compound in acidic buffer assessed as compound recovery at pH 2 after 30 mins by HPLC-PDA analysis; format: physicochemical; how it was run: as §3
# [25] = Chemical stability of the compound in acidic buffer assessed as compound recovery at pH 2 after 4 hrs by HPLC-PDA analysis; format: physicochemical; conditions: buffer, pH 2, 4 h; how it was run: as §3
# [26] = tested on: HepG2; experiment: Induction of apoptosis in human HepG2 cells at 5 to 10 uM after 24 hrs by TUNEL assay; format: functional, cell-based
# How it was run: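 HepG2 cells treated 24 h (5 and 10 µM for TUNEL, 5 µM for caspase 3/7). Apoptosis scored by flow cytometry as TUNEL-positive frequency and as cells with activated caspase 3/7. Doxorubicin positive control; ANOVA with Tukey's post-test.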
solubility at 24 h [1],inhibition [2],IC50 [3],IC50 [4],IC50 [11],IC50 [23],Structure (SMILES),Activity [13],Activity [15],Activity [20],other results
1.7 µM,,,,,,COC(=O)c1ccc(/C=N/NC(=O)c2ccc(N(C)C)cc2)cc1,,,,
3.7 µM,-4.6%,,,,,COC(=O)c1cccc(/C=N/NC(=O)c2ccc(N(C)C)cc2)c1,,,,
1.4 µM,,,,,,COC(=O)c1ccc(/C=N/N(C)C(=O)c2ccc(N(C)C)cc2)cc1,,,,
6.2 µM,,> 3000 nM,56 nM,> 3000 nM,110 nM,C/C(=N\NC(=O)c1ccc(N(C)C)cc1)c1ccc(C(=O)NO)cc1,Active,Active,Active,"IC50 [6]: 11500 nM; Activity [7]: Active; Stability [9]: Unstable; IC50 [10]: 20000 nM; Stability [25]: Unstable; Activity [12]: Active; Activity [26]: Active; Activity [16]: Active; degraded [19]: > 15%; remaining at 0.5 h ([24]; acidic buffer, pH 2, read-out: Drug recovery): 6%"
> 67 µM,-8.7%,,,,,CN(/N=C/c1ccc(C(=O)O)cc1)C(=O)c1ccc(N(C)C)cc1,,,,
> 70 µM,,,,,,CN(C)c1ccc(C(=O)N/N=C/c2cccc(C(=O)O)c2)cc1,,,,
> 70 µM,33.4%,> 10000 nM,2500 nM,> 10000 nM,2000 nM,CN(/N=C/c1cccc(C(=O)NO)c1)C(=O)c1ccc(N(C)C)cc1,Active,Active,Active,

# Second part, the compound before the results:
Structure (SMILES),solubility at 24 h [1],inhibition [2],IC50 [3],IC50 [4],IC50 [11],IC50 [23],Activity [13],Activity [15],Activity [20],other results
COC(=O)c1cccc(/C=N/N(C)C(=O)c2ccc(N(C)C)cc2)c1,8.2 µM,,,,,,,,,
CN(C)c1ccc(C(=O)N/N=C/c2ccc(C(=O)O)cc2)cc1,> 77 µM,-9.1%,,,,,,,,
CN(C)c1ccc(C(=O)N/N=C/c2ccc(C(=O)NO)cc2)cc1,15 µM,90.4%,> 3000 nM,15 nM,> 3000 nM,230 nM,Active,Active,Active,IC50 [5]: 21 nM; IC50 [6]: 9480 nM; Activity [7]: Active; inhibition [8]: Active; Stability [9]: Unstable; IC50 [10]: 21200 nM; Activity [12]: Active; inhibition [14]: Active; Activity [16]: Active; logD at 4 h [17]: 0.68; Activity [18]: Active; degraded [19]: > 15%; inhibition [21]: Active; pKa at 3 h [22]: 8.1
C/C(=N\N(C)C(=O)c1ccc(N(C)C)cc1)c1ccc(C(=O)NO)cc1,122 µM,,> 3000 nM,97 nM,> 3000 nM,54 nM,Active,Active,Active,"IC50 [6]: 30300 nM; Stability [9]: Unstable; IC50 [10]: 51600 nM; degraded [19]: > 15%; Stability ([24]; buffer, pH 2, 0.5 h): Unstable"
CN(/N=C/c1cccc(C(=O)O)c1)C(=O)c1ccc(N(C)C)cc1,> 67 µM,-5.8%,,,,,,,,
CN(C)c1ccc(C(=O)N/N=C/c2cccc(C(=O)NO)c2)cc1,> 67 µM,66%,> 10000 nM,390 nM,> 10000 nM,2200 nM,Active,Active,Active,IC50 [5]: 1200 nM
